From PubChem BioAssay
procasp7 counter – activates human procaspase-7, counter-screen for procaspase-3 activators | P55210 | recombinant procaspase-7, Ac-DEVD-pNA absorbance 405 nm; D23A/D198A/D206A triple mutant, cannot self-cleave; scale: DMSO 0, 5 µM enzyme 100 | activation, % at 8.5 µM | 0.093% of 330,000 active | AID 463210;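 active = percent activation above the screen-wide mean plus 3 SD, cut at about 25% in these data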
Target sequence (P55210 whole entry D23A/D198A/D206A): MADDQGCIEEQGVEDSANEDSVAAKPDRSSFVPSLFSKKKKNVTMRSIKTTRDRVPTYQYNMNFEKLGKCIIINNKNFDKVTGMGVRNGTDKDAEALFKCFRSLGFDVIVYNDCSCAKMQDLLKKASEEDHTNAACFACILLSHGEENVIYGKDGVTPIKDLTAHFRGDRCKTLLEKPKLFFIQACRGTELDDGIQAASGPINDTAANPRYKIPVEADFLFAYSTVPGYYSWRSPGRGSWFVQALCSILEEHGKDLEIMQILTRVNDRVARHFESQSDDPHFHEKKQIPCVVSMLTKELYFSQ
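Replicates: singlicate. Assay system: Procaspase-7 triple mutant (PC-7 D3A). Signal: 405 nm absorbance of p-nitroaniline. Times: 1 h preincubation, 2 h reaction. Buffer or medium: Zinc-free HEPES pH 7.4 with 300 mM NaCl, 0.01% Triton X-100. Also added: DEVD-pNA substrate. Benchmarks: DMSO wells as 0%, DMSO with 5 µM added PC-7 as 100%.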
GRK2 inh – blocks RNA aptamer binding to human GRK2. 0.59% of 330,000 active. inhibition of aptamer binding, % at 10 µM. AID 488847. bead flow cytometry, FAM-aptamer displacement from GRK2;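 active = inhibition of aptamer binding above 40%, roughly 3 SD of noise, on plates passing a quality check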;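 also: median bead fluorescence of bound FAM aptamer so fluorescent compounds give negative values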
T cell HTS – T cell immune modulators affecting CD8 T cell-vesicle binding; 0.068% of 330,000 active; response (vesicle binding), % at 7 µM; 2C CD8+ T cell-vesicle binding, flow cytometry; active compounds read low;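 active = response, share of CD8 T cells binding vesicles, and their 90th percentile fluorescence all below set limits, cut at about 80% in these data, passing the limit was not always enough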;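 also: values below 100% mean blocked vesicle binding to the CD8+ T cells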
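Incubation: binding step 1.5 h, 37 °C, antibody labelling 20 min, ice; system: murine 2C transgenic CD8+ T lymphocytes; technique: cytometric PE anti-B7-1 and Alexa647 anti-CD8 signals after 1% paraformaldehyde fixation; also added: QL9-charged Drosophila Ld/ICAM-1/B7-1 vesicles; control set: naked versus QL9-loaded vesicles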
aDG glyco up – alpha-DG glycosylation activation; activation, % at 10 µM; 0.22% of 360,000 active; Pro5-aDG cells, alpha-DG glycosylation AlphaScreen (IIH6); 0% Pro5, 100% B10-LARGE cell signal;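 active = activation of at least 8% versus controls, or a plate z-score of at least 8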;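 also: Pro5 are CHO cells carrying HIG-tagged alpha-DG that lacks glycosylation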
procasp3 activ – activators of human procaspase-3; P42574; recombinant procaspase-3 D3A, Ac-DEVD-pNA absorbance 405 nm; activation, % at 8.5 µM; 0.11% of 330,000 active;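 active = activation above the mean of all tested compounds plus 3 SD, cut at about 21% in these data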
Target sequence (P42574 whole entry D9A/D28A/D175A): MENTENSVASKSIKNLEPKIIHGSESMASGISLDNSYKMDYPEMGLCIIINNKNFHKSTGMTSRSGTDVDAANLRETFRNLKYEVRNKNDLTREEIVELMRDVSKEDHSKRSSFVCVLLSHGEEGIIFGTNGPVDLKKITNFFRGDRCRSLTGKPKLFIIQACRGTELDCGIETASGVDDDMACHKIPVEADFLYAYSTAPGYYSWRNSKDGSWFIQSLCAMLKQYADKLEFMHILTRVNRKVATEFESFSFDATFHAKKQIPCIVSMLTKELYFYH
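Assay system: Autoprocessing-dead procaspase-3 D3A mutant enzyme; also added: Ac-DEVD-pNA; doses: one concentration, 8.5 µM nominal, 0.8% DMSO; times: 1 h compound preincubation, 2 h substrate hydrolysis at 25 °C; technique: 405 nm absorbance of p-nitroaniline, reads at 0 and 120 min; measure: % activation between DMSO and enzyme-spiked controls; repeats: single replicate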
CaV13 ICDI inh – Primary screen for inhibitors of IQ motif and Ca2+-dependent inactivation inhibitor domain binding in CACNA1D, Förster resonance energy transfer in living cells, … | HEK cells, CFP/YFP FRET ICDI-IQ, plate reader, 10 min; percent FRET-ratio fall versus neutral wells | inhibition, % at 12.3 µM | 0.098% of 340,000 active | AID 743397;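 active = mean replicate inhibition of at least 30% and at least 1% of replicates passing that level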
Hits are given with their value; i = inactive; nt = no result shown; + = active, no number; ! = not active in a repeat. Only some compounds are listed: those with a hit (about 1.1% of all), similar ones and a draw of the others.

SMILES	procasp7 counter	GRK2 inh	T cell HTS	aDG glyco up	procasp3 activ	CaV13 ICDI inh
Nc1ccccc1-c1nc2ccccc2s1	i	i	i	i	i	i
C[C@@H]1CN([C@@H](C)CO)C(=O)c2ccccc2-c2ccccc2CO[C@@H]1CN(C)Cc1ccc(Cl)c(Cl)c1	nt	nt	nt	nt	nt	i
O=S(=O)(Nc1ccc(O)c2ccccc12)c1cccs1	i	i	i	2.7	i	i
COc1ccc(C2CC(c3cccc(Cl)c3)=NN2c2ccc(S(N)(=O)=O)cc2)cc1 (stereo not drawn)	i	i	nt	i	i	i
O=C(Nc1ccc(O)c(-c2nc3ccccc3s2)c1)c1cc(=O)c2ccccc2o1	i	90	i	i	i	i
CC1(C)CC(=O)C(C=Nc2cccnc2/N=C/C2=C(O)CC(C)(C)CC2=O)=C(O)C1	i	i	i	i	i	129
C=CCCC1CN(Cc2ccc(OC)cc2)S(=O)(=O)c2c(cccc2Sc2ccc(OC)c(OC)c2)O1 (stereo not drawn)	nt	nt	nt	nt	nt	i
CCOCCCNC(=O)/C(C#N)=C/c1cc(Br)c(O)c(Br)c1	nt	nt	nt	i	nt	nt
CSCCNC(C)=O	i	61	i	nt	i	nt
Cc1ccc2c(=O)n3c(nc2c1)C(Cc1ccccc1)NC(=O)c1cc(Cl)ccc1-3 (stereo not drawn)	i	i	0.0	nt	i	i
C/C(CC1(O)C(=O)Nc2ccccc21)=N\O (stereo not drawn)	i	i	i	i	i	i
CCn1c(SCC(=O)NCC2CCCO2)nnc1-c1c[nH]c2ccccc12 (stereo not drawn)	i	i	0.0	i	i	nt
C[C@@H](CC#N)CN1CC[C@H](C(C)(C)C)CCC1=O	i	i	i	i	i	33.5
CNC(=O)c1cc2c(ccc3ccccc32)o1	i	i	i	i	i	i
COc1ccc(NC(=O)/C(C#N)=C/c2ccc(Br)o2)cc1	i	67	i	i	i	i
Cc1ccc(S(=O)(=O)N2CCC(C(=O)OCC(=O)N3CCCC(C)C3)CC2)cc1C (stereo not drawn)	i	i	i	i	i	i
C=CCN1C(=O)c2n[nH]c(C(C)C)c2C1c1ccc(C)cc1 (stereo not drawn)	nt	nt	nt	nt	nt	i
Cc1cc(C)cc(C(=O)Nc2ccc(NC(=O)Cc3ccccc3)cc2)c1	i	i	i	i	i	i
COc1cc(/C=C(\C#N)C(=O)NC(C)C)cc(Cl)c1O	i	i	i	i	i	48
CCCCNC(=O)c1nn2c(C(F)(F)F)cc(-c3ccccc3)nc2c1Br	nt	i	i	i	nt	i
Cc1cccn2c(=O)c3cc(C(=O)NC(C)c4ccccc4)c(=N)n(CCCn4ccnc4)c3nc12 (stereo not drawn)	i	i	i	i	i	75.3
C(=N\N(Cc1ccccc1)c1ccccc1)/c1ccco1	i	i	i	i	i	i
COc1ccc(Br)cc1/C=C1\Oc2ccccc2NC1=O	i	i	i	i	i	i
CC(=O)Nc1ccc(NC(=O)C(C)OC(=O)[C@@H]2CCCN2C(=O)c2cccs2)cc1 (stereo partly drawn)	i	i	64.9	i	i	i
Cc1noc(C)c1S(=O)(=O)N(CC(=O)N1CCCCCC1)c1ccc(C(C)C)cc1	i	i	i	i	i	51
SMILES	procasp7 counter	GRK2 inh	T cell HTS	aDG glyco up	procasp3 activ	CaV13 ICDI inh
Cc1ccc(-n2nnnc2CNC(=O)C(=O)c2c[nH]c3ccccc23)cc1C	nt	nt	nt	i	nt	49.0
O=C(NC1CCCC1)c1cc(COc2ccc3ncccc3c2)on1	i	i	i	i	i	nt
CC(Nc1ncnc2sccc12)c1ccccc1 (stereo not drawn)	i	i	i	2.2	i	i
CCC(C)Sc1cccc(-c2nc3cc(C)ccn3c2NC2CCCCC2)c1 (stereo not drawn)	i	i	i	14.7!	i	i
CCOc1ccc(NC(=O)CN(C)C(=O)CCCNC(=O)c2ccc(Cl)cc2)cc1OCC	nt	nt	nt	i	nt	32
COc1ccc(-c2nc(-n3c(C)c(C(C)=O)c(C(C)=O)c3C)sc2C)cc1	i	78	i	i	i	i
COCCN(C(=O)c1sc2ccccc2c1Cl)c1c(N)n(CC(C)C)c(=O)[nH]c1=O	i	i	i	i	i	i
Cc1c(C(=O)NCCC#N)sc(=O)n1Cc1ccc(F)cc1	nt	nt	nt	i	nt	i
CN1c2ccccc2C(O)=C(C(=S)Nc2ccc(Cl)cc2)S1(=O)=O	i	61.0	i	i	i	i
CC(=O)Nc1c(C#N)c(-c2ccccc2)c(C#N)c(=O)n1-c1ccc(C)cc1	nt	nt	nt	i	nt	i
c1ccc(Nc2ncnc3sccc23)cc1	i	i	i	i	i	i
CC1CC(C)CN(C(=O)c2cc3cc(Br)cc(Br)c3o2)C1 (stereo not drawn)	i	i	i	i	i	i
Cn1nnnc1SCC1=C(C(=O)O)N2C(=O)[C@@H](NC(=O)[C@H](O)c3ccccc3)[C@H]2SC1	i	52	i	i	i	nt
COC(=O)c1ccc(COc2ccc(-c3nnn(CC(=O)NC(C)(C)C)n3)cc2)cc1	i	i	i	i	i	i
N#Cc1ccc(OCC(=O)OCC(=O)N2CCc3ccccc32)cc1	nt	nt	nt	i	nt	35.4
CC/C(C)=N\Nc1nc(-c2cc3cc(OC)ccc3oc2=O)cs1	i	i	i	i	i	+
COC(=O)C1=C(C)N(C)C(=NCC2CC2)NC1CCc1ccccc1 (stereo not drawn)	nt	nt	nt	nt	nt	i
CCNS(=O)(=O)c1ccc2nc(NC(=O)/C=C/c3cc(OC)c(OC)c(OC)c3)sc2c1	i	i	i	i	i	i
COC(=O)c1ccc(COc2ccc(-c3nnn(CC(N)=O)n3)cc2)cc1	i	i	0.0	i	i	i
COc1cc(/C=C/c2ccc3cccc(O)c3n2)cc(OC)c1OC	i	i	i	i	i	i
CC(=O)Nc1ccc(N2CCc3c(C)c(C#N)c4nc5ccccc5n4c32)cc1	89.6	i	i	nt	64.9	nt
Cc1c(C=O)c2ccccn2c1C(=O)c1cccs1	i	i	i	i	i	32.0
CCN(C(=O)Cn1c(=O)oc2ccccc21)c1cccc(C(F)(F)F)c1	i	i	52	i	i	nt
O=C(NNC(=O)C1CC1)c1cc(Cl)nc2ccccc12	i	75.0	i	i	i	i
Cc1ccc(C(OCC(O)CN2CCCCC2CO)c2ccccc2)cc1 (stereo not drawn)	i	i	i	i	i	i
